{"data": "Measurements from different studies", "target": "Serine/threonine-protein kinase Sgk1 (SGK1, Homo sapiens, UniProt O00141)", "Residues used in one study (O00141 1-431)": "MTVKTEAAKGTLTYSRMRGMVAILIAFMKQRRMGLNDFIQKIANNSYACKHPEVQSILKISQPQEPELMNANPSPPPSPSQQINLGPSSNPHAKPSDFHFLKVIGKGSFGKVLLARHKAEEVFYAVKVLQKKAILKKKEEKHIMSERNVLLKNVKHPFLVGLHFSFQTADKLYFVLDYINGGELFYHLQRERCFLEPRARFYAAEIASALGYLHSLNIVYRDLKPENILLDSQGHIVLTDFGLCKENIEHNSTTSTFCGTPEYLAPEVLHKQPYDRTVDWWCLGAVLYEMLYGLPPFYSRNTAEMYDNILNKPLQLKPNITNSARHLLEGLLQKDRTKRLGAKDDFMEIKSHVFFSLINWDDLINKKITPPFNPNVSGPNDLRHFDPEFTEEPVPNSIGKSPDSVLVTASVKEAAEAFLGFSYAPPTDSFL", "note": "Each line is one published result; the experiments were not run side by side."}
{"SMILES": "COc1cnc(Nc2cccc(S(N)(=O)=O)c2)nc1N1CCN(c2ccccc2)CC1", "assay": "binding, competition with immobilised ligand", "setting": "1 µM", "remaining binding [%]": 76}
{"SMILES": "CC(=O)Nc1c(C(C)=O)c(=O)n(C)c2nc(-c3ccc(Cl)cc3Cl)c(-c3ccc(Cl)cc3)cc12", "assay": "cell-free assay, competition with immobilised ligand", "setting": "1 µM", "remaining binding [%]": 100}
{"SMILES": "N[C@@H]1CCN(c2nccc(-c3cnn4ncccc34)n2)C1", "assay": "binding", "setting": "1 µM", "remaining binding [%]": 100}
{"SMILES": "CNCc1ccccc1-c1csc([C@H](C)Nc2nc(C)nc3cc(OC)c(OC)cc23)c1", "assay": "cell-free assay, competition with immobilised ligand", "setting": "1 µM", "remaining binding [%]": 91}
{"SMILES": "COc1ccnn2ncc(-c3ccnc(N(C)C)n3)c12", "assay": "binding", "setting": "1 µM", "remaining binding [%]": 80}
{"SMILES": "O=C1NC(c2ccccn2)Sc2ccccc21 (stereo not shown)", "assay": "cell-free assay, competition with immobilised ligand", "setting": "1 µM", "remaining binding [%]": 87}
{"SMILES": "C[C@@H](c1ccc(-n2cnc3c(N)ncnc32)cc1)N1CCc2nn(C)c(Cc3ccccc3)c2C1=O", "assay": "binding, competition with immobilised ligand", "setting": "0.1 µM", "remaining binding [%]": 61}
{"SMILES": "FC(F)(F)Oc1cccc(-c2cnc3ccc(-c4ccncc4)nn23)c1", "assay": "binding, competition with immobilised ligand", "setting": "5 µM", "remaining binding [%]": 75}
{"SMILES": "Cc1cnn2ncc(-c3ccnc(N(C)C)n3)c2c1", "assay": "binding", "setting": "1 µM", "remaining binding [%]": 73}
{"SMILES": "C=CC(=O)N1CCC(C(=O)NCC(=O)N2CCN(c3nc(-c4cnc(N)nc4C(F)F)nc(N4CCOCC4)n3)CC2)CC1", "assay": "binding, competition with immobilised ligand", "setting": "1 µM", "remaining binding [%]": 85}
{"SMILES": "CN(c1nccc(-c2cnn3ncccc23)n1)C1CC1", "assay": "binding", "setting": "1 µM", "remaining binding [%]": 100}
{"SMILES": "O=C(NCC1CCOCC1)c1n[nH]cc1NC(=O)c1c(F)cccc1F", "assay": "binding, competition with immobilised ligand", "setting": "1 µM", "remaining binding [%]": 89}
{"SMILES": "Cc1cnc(Nc2ccc(C(=O)N3CCC(N4CCCC4)CC3)cc2)nc1-c1cc2ccccc2s1", "assay": "binding, competition with immobilised ligand", "setting": "1 µM", "remaining binding [%]": 0.2}
{"SMILES": "C[C@@H]1CCN(c2nccc(-c3cnn4ncccc34)n2)C1", "assay": "binding", "setting": "1 µM", "remaining binding [%]": 58}
{"SMILES": "CN(C)CC#Cc1ccc(OCCCc2sc(N3CCc4cccc(C(=O)Nc5nc6ccccc6s5)c4C3)nc2C(=O)O)c(F)c1", "assay": "cell-free assay, competition with immobilised ligand", "setting": "1 µM", "remaining binding [%]": 100}
{"SMILES": "CN(C)c1nccc(-c2cnc3ncccn23)n1", "assay": "binding", "setting": "1 µM", "remaining binding [%]": 79}
{"SMILES": "Cc1nc(Cc2cccc(C(F)(F)F)c2)sc1-c1ccc(C(N)=O)nc1", "assay": "cell-free assay, competition with immobilised ligand", "setting": "1 µM", "remaining binding [%]": 100}
{"SMILES": "CC1CCCN1c1nccc(-c2cnn3ncccc23)n1 (stereo not shown)", "assay": "binding", "setting": "1 µM", "remaining binding [%]": 86}
{"SMILES": "Cc1cc(NC(=O)c2cccc(S(F)(F)(F)(F)F)c2)cc(-n2ccn3nc(-c4cccnc4)cc23)c1", "assay": "cell-free assay, competition with immobilised ligand", "setting": "1 µM", "remaining binding [%]": 81.3}
{"SMILES": "O=C(NCCCN1CCOCC1)c1ccc(Nc2nccc(-c3cc4ccccc4s3)n2)cc1", "assay": "binding, competition with immobilised ligand", "setting": "1 µM", "remaining binding [%]": 8}
{"SMILES": "CCCCN(CCCC)C(=O)CN1C[C@@H](c2cc(OC)c3c(c2)OCO3)[C@H](C(=O)O)[C@H]1CC(C)(C)CCC", "assay": "cell-free assay, competition with immobilised ligand", "setting": "1 µM", "remaining binding [%]": 77.6}
{"SMILES": "O=C(c1ccc(Nc2ncc(Cl)c(-c3ccc(Cl)s3)n2)cc1)N1CCC(N2CCCC2)CC1", "assay": "binding, competition with immobilised ligand", "setting": "1 µM", "remaining binding [%]": 0.1}
